Data from ChEMBL document CHEMBL2163208, “Diphenylpyridylethanamine (DPPE) derivatives as cholesteryl ester transfer protein (CETP) inhibitors” (J Med Chem, 2012).

What was measured:
[1] = AUC (0 to 8 hrs) in transgenic mouse expressing human CETP and apoB-100 at 30 mg/kg, po; format: ADME, organism-based; design: time < 8 hr, dose 30 mg/kg, route oral; details: plasma
[2] = species on record: Mus musculus; assay: Inhibition of [3H]cholesteryl ester transfer from HDL to LDL in human CETP expressed transgenic mouse plasma coexpressing apoB-100
[3] = tested on: Mus musculus; assay: [3H]cholesteryl ester transfer activity from HDL to LDL in human CETP expressed transgenic mouse plasma coexpressing apoB-100 at 30 mg/kg, po measured at 2 hrs relative to predose condition
[4] = tested on: Mus musculus; assay: Residual CETP-mediated [3H]cholesteryl ester transfer from HDL to LDL in human CETP expressed transgenic mouse coexpressing apoB-100 at 30 mg/kg, po measured at 4 hrs relative to predose condition
[5] = tested on: Mus musculus; assay: Residual CETP-mediated [3H]cholesteryl ester transfer from HDL to LDL in human CETP expressed transgenic mouse coexpressing apoB-100 at 30 mg/kg, po measured at 8 hrs relative to predose condition
[6] = molecular target: T1, Cholesteryl ester transfer protein (Homo sapiens, UniProt P11597); assay: Inhibition of CETP-mediated [3H]cholesteryl ester transfer activity in human plasma after 2.5 hrs by scintillation counter
T1 sequence (P11597 whole entry): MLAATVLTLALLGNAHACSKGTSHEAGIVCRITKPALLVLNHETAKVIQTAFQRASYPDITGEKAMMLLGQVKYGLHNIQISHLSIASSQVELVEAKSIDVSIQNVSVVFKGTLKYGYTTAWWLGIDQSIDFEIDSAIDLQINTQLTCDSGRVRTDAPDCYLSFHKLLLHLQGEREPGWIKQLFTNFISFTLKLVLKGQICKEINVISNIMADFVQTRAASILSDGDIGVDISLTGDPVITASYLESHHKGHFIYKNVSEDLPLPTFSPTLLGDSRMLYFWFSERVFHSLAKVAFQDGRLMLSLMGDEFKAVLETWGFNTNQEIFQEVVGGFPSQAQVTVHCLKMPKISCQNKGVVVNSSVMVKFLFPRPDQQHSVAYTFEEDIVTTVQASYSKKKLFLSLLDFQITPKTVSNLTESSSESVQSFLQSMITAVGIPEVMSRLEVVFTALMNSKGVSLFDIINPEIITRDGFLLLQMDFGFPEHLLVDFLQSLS

[7] = molecular target: T1, Cholesteryl ester transfer protein; assay: Inhibition of human recombinant CETP-mediated [3H]cholesteryl ester transfer from HDL to biotinylated LDL by scintillation proximity assay
[8] = Metabolic stability in mouse liver microsomes assessed as compound remaining at 3 uM after 10 mins; format: ADME, Microsome; details: read-out: Stability
How it was run: (§1)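 Mouse liver microsomes (1 mg/mL protein) incubated with compound at 3 μM for 10 min; remaining compound quantified by UV absorbance, expressed as % remaining or rate per mg protein.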

[9] = Drug metabolism in mouse liver microsomes assessed as per mg of protein at 3 uM after 10 mins; format: ADME, Microsome; how it was run: as §1
[10] = tested on: Syrian golden hamster; assay: Inhibition of CETP in moderately fat-fed golden Syrian hamster assessed as increase in HDL-cholesterol level at 30 mg/kg, po qd administered for 3 days measured at 2 hrs post last dose relative to predose condition; format: functional, Mesocricetus auratus; design: scale not given: the % may be the effect or the level left
How it was run: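 Male Golden Syrian hamsters, 12 weeks old, fed moderate-fat diet (2.5% coconut oil, 0.25% cholesterol) for 2 weeks. Predose retro-orbital bleed; 30 mg/kg po q.d. for 3 days in ethanol/Cremophor/water 1:1:8. Blood 2 h postdose on day 3; HDL-C measured by automated lipid analyzer versus predose; percent increase as mean ± SEM, N = 6.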

[11] = tested on: Rattus norvegicus; assay: Toxicity in telemeterized rat assessed as change in heart rate up to 60 mg/kg, po; format: organism-based; design: dose 60 mg/kg, route oral; details: in vivo
[12] = tested on: Rattus norvegicus; assay: Toxicity in telemeterized rat assessed as change in mean arterial blood pressure up to 60 mg/kg, po; format: organism-based; design: dose 60 mg/kg, route oral; details: in vivo
[13] = Cmax in telemeterized rat up to 60 mg/kg, po; format: ADME, organism-based; design: dose 60 mg/kg, route oral; details: in vivo
[14] = Half life in telemeterized rat up to 60 mg/kg, po; format: ADME, organism-based; design: dose 60 mg/kg, route oral; details: in vivo
[15] = Plasma concentration in moderately fat-fed golden Syrian hamster at 30 mg/kg, po qd administered for 3 days measured at 2 hrs post last dose; format: ADME, organism-based, Mesocricetus auratus; design: dose 30 mg/kg, route oral
How it was run: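 Moderately fat-fed male Golden Syrian hamsters dosed 30 mg/kg po once daily; plasma exposure sampled 2 h after dosing on day 3.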

IC50 [6] | IC50 [7] | Structure (SMILES) | other results
– | – | CCOC(=O)N1c2ccc(C(F)(F)F)cc2[C@@H](N(Cc2cc(C(F)(F)F)cc(C(F)(F)F)c2)C(=O)OC)C[C@H]1CC [TORCETRAPIB] | AUC(0-t) at 8 h [1]: 65 µM·h; IC50 [2]: 0.16 µM; activity in vivo at 30 mg/kg [3]: 31%; CETP activity in vivo at 30 mg/kg [4]: 31%; CETP activity in vivo at 30 mg/kg [5]: 25%
56 µM | 6.9 µM | CC(C)(C)CC(=O)OC(Cc1ccccc1)(c1cccc(C(F)(F)F)c1)c1ccccn1 (racemic) | –
– | 12 µM | O=C(NC(Cc1ccccc1)(c1cccc(C(F)(F)F)c1)c1ccccn1)c1cccc(C(F)(F)F)c1 (stereo not given) | –
9.4 µM | 1.3 µM | CC(C)(C)CC(=O)OC(Cc1ccccc1)(c1cccc(C(F)(F)F)c1)c1ccc(Cl)cn1 (racemic) | –
– | 27 µM | O=C(NC1CCCC1)N[C@@](Cc1ccccn1)(c1cc(F)cc(C(F)(F)F)c1)c1ccc(Cl)cn1 | –
12 µM | 0.031 µM | O=C(NC1CCCC1)NC(Cc1ccccc1)(c1ccc(Cl)nc1)c1cc(F)cc(C(F)(F)F)c1 (racemic) | –
– | > 96 µM | O=C(NC(Cc1ccccc1)(c1cccc(C(F)(F)F)c1)c1ccccn1)c1ccccc1 (stereo not given) | –
16 µM | 0.31 µM | O=C(NC1CCCC1)NC(Cc1ccccc1)(c1cccc(C(F)(F)F)c1)c1ccc(Cl)cn1 (racemic) | –
3.4 µM | 0.023 µM | Cc1ccc(C[C@](NC(=O)NC2CCCC2)(c2cc(F)cc(C(F)(F)F)c2)c2ccc(Cl)cn2)cc1 | –
34 µM | 1.07 µM | Cc1nc(C[C@](NC(=O)NC2CCCC2)(c2cc(F)cc(C(F)(F)F)c2)c2ccc(Cl)cn2)no1 | –
24 µM | 1.1 µM | Cc1csc(C[C@](NC(=O)NC2CCCC2)(c2cc(F)cc(C(F)(F)F)c2)c2ccc(Cl)cn2)n1 | –
2.7 µM | 0.031 µM | O=C(NC1CCCC1)NC(Cc1ccccc1)(c1cccc(OC(F)(F)F)c1)c1ccc(Cl)cn1 (racemic) | –
15 µM | 2.9 µM | O=C(NC(Cc1ccccc1)(c1cccc(C(F)(F)F)c1)c1ccccn1)c1ccc(F)c(C(F)(F)F)c1 (stereo not given) | remaining at 10 min, 3 µM [8]: 68%
6.4 µM | 0.016 µM | O=C(NC1CCCC1)N[C@@](Cc1ccccc1F)(c1cc(F)cc(C(F)(F)F)c1)c1ccc(Cl)cn1 | –
25 µM | 0.7 µM | O=C(NC1CCCC1)NC(Cc1ccccc1)(c1cccc(C(F)(F)F)c1)c1ccccn1 (stereo not given) | remaining at 10 min, 3 µM [8]: 2%
– | > 96 µM | O=C(NC1CCCC1)N[C@@](Cc1ncn[nH]1)(c1cc(F)cc(C(F)(F)F)c1)c1ccc(Cl)cn1 | –

IC50 [6] | IC50 [7] | Structure (SMILES) | other results
83 µM | 3.8 µM | CC(C)(C)NC(=O)NC(Cc1ccccc1)(c1cccc(C(F)(F)F)c1)c1ccccn1 (stereo not given) | –
28 µM | 1.1 µM | CC(C)(C)CC(=O)OC(Cc1ccccc1)(c1cccc(OC(F)(F)C(F)F)c1)c1ccccn1 (racemic) | –
3.4 µM | 0.015 µM | COc1ccc([C@@](Cc2ccccc2)(NC(=O)NC2CCCC2)c2cc(F)cc(C(F)(F)F)c2)cn1 | –
– | 2.4 µM | COC(=O)C[C@](NC(=O)NC1CCCC1)(c1cc(F)cc(C(F)(F)F)c1)c1ccc(Cl)cn1 | –
– | – | O=C(NC1CCCC1)N[C@@](Cc1ccccc1)(c1cc(F)cc(OC(F)(F)C(F)F)c1)c1ccc(Cl)cn1 | AUC(0-t) at 8 h [1]: 9.7 µM·h; IC50 [2]: 0.94 µM; activity in vivo at 30 mg/kg [3]: 48%; remaining at 10 min, 3 µM [8]: 10%; Drug metabolism [9]: 0.27 nmol/min/mg; CETP activity in vivo at 30 mg/kg [4]: 58%; CETP activity in vivo at 30 mg/kg [5]: 65%
6.9 µM | 0.24 µM | O=C(NC1CCCC1)NC(Cc1ccccc1)(c1cccc(C(F)(F)F)c1)c1ccc(F)cn1 (racemic) | –
7.1 µM | 0.085 µM | C=CC[C@](NC(=O)NC1CCCC1)(c1cc(F)cc(C(F)(F)F)c1)c1ccc(Cl)cn1 | –
– | 27 µM | CC(C)(C)CC(=O)NC(Cc1ccccc1)(c1cccc(C(F)(F)F)c1)c1ccccn1 (stereo not given) | –
12 µM | 0.036 µM | N#Cc1ccc([C@@](Cc2ccccc2)(NC(=O)NC2CCCC2)c2cc(F)cc(C(F)(F)F)c2)nc1 | –
0.84 µM | 0.025 µM | O=C(NC1CCCC1)NC(Cc1ccccc1)(c1cccc(OC(F)(F)C(F)F)c1)c1ccc(Cl)cn1 (racemic) | –
> 97 µM | 44 µM | CC(C)(C)CC(=O)O[C@](Cc1ccccc1)(c1cccc(C(F)(F)F)c1)c1ccccn1 | –
7.6 µM | 0.026 µM | O=C(NC1CCCC1)N[C@@](Cc1ccccc1)(c1cc(F)cc(C(F)(F)F)c1)c1ccc(F)cn1 | –
10 µM | 0.087 µM | O=C(NC1CCCC1)N[C@@](Cc1ccc(F)cc1)(c1cc(F)cc(C(F)(F)F)c1)c1ccc(Cl)cn1 | –
26 µM | 6.7 µM | CC(C)(C)CC(=O)O[C@@](Cc1ccccc1)(c1cccc(C(F)(F)F)c1)c1ccccn1 | –
3.6 µM | 0.036 µM | O=C(N[C@@](Cc1ccccc1)(c1cc(F)cc(OC(F)(F)C(F)F)c1)c1ccc(Cl)cn1)c1ccc(F)c(C(F)(F)F)c1 | AUC(0-t) at 8 h [1]: 93 µM·h; Activity [10]: 40%; IC50 [2]: 9 µM; Activity [11]: Non-toxic; activity in vivo at 30 mg/kg [3]: 55%; Activity [12]: Non-toxic; Cmax [13]: 25 µM; remaining at 10 min, 3 µM [8]: 100%; Drug metabolism [9]: 0.0025 nmol/min/mg; CETP activity in vivo at 30 mg/kg [4]: 48%; half-life [14]: 14 h; CETP activity in vivo at 30 mg/kg [5]: 40%; concentration at 2 h [15]: 21 µM
– | 8.9 µM | O=C(NC(Cc1ccccc1)(c1cccc(C(F)(F)F)c1)c1ccccn1)c1ccc(F)cc1 (stereo not given) | –
